Screening data (PubChem)
5HT1a antag – antagonists of human 5-HT1a serotonin receptor. CHO 5-HT1a Ga15 NFAT-bla reporter, antagonist mode. 62,000 compounds, 0.68% hits. AID 612. P08908. inhibition, % at 10 µM;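 active = inhibition above the mean of all tested compounds plus 3 SD, cut at about 43% in these data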;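 also: receptor stimulated by 5-CT agonist at 100 nM near EC80; beta-lactamase reporter measured by ratiometric fluorescence of a cleavable substrate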
Target sequence (P08908 whole entry, looked up): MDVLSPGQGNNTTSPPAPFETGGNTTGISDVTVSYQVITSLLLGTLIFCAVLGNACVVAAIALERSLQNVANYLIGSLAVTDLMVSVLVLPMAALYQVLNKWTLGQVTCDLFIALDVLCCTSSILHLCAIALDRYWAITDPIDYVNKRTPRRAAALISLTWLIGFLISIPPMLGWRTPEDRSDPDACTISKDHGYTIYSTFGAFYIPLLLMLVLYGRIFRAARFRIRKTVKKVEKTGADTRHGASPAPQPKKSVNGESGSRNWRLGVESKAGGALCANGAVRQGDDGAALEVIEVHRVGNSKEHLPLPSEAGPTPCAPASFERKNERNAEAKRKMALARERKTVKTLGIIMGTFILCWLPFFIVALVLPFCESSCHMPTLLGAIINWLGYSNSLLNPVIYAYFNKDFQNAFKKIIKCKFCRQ
HTR1E antagonist – antagonists of human 5-HT1E serotonin receptor. AID 571. 65,000 compounds, 0.99% hits. CHO 5-HT1E Ga15 NFAT-bla reporter, FRET, antagonist. inhibition, % at 6 µM. P28566;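 active = inhibition above a set limit, the mean inhibition across every tested compound plus 3 SD, cut at about 29% in these data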;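 also: signal is the 460 over 535 nm emission ratio of beta-lactamase substrate; 0% = agonist plus DMSO wells and 100% = wells without agonist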
S1P3 ag – agonists of human S1P3 receptor. Q99500. S1P3 NFAT-BLA reporter cells, agonism, FRET ratio; relative to 1 µM S1P, basal subtracted. activation, % at 4.5 µM. 60,000 compounds, 0.1% hits. AID 373;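 active = activation above the screen-wide mean plus 3 SD, cut at about 4.5% in these data, passing the limit was not always enough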
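Measure – % activation relative to 1 µM S1P (100%), per plate · System – stable CHO line with human S1P3, Gα16, NFAT-BLA reporter · Timing – cells plated overnight, compound 4 h 37 °C, substrate 2 h RT · Technique – fluorescent BLA substrate, ex 405 nm, em 460/535 nm ratio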
HTR1E agonist – agonists of human 5-HT1E serotonin receptor. CHO 5-HT1E Ga15 NFAT-bla reporter, FRET; 0% DMSO wells, 100% control agonist wells. AID 574. activation, % at 6 µM. 65,000 compounds, 0.69% hits;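 active = activation above a set limit, the screen-wide mean activation plus 3 SD, cut at about 8.5% in these data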;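 also: 100% = positive control agonist at 1 µM giving full maximal response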
HTR1A agonist – agonists of human 5-HT1a serotonin receptor; AID 567; 65,000 compounds, 0.56% hits; activation, % at 10 µM; CHO 5-HT1a Ga15 NFAT-bla reporter, FRET ratio; 0% basal, 100% maximal reference agonist; P08908;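 active = activation above the screen-wide mean activation plus 3 SD, cut at about 19% in these data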;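 also: 0% = DMSO wells and 100% = 5-CT at EC100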
The depositor's hits bear a star; x = not tested or not shown. A selection: hits, their analogues and other compounds. The true share with any hit is near 2.6%.

SMILES	5HT1a antag	HTR1E antagonist	S1P3 ag	HTR1E agonist	HTR1A agonist
CCCCCCn1c(N)c(C(=O)NCCN2CCOCC2)c2nc3ccccc3nc21	-19	3	10*	3	11
CCSc1cc(C2C(C#N)=C(N)Oc3n[nH]c(C)c32)c(C)o1 (centres undefined)	8	0	-1	0	-2
COc1cccc(OC)c1C1=NCC(=O)Nc2c1oc1ccc(Br)cc21	71*	80*	-1	-1	-2
Cc1[nH]c2c(Cl)cccc2c1CCN	6	7	-1	71*	-1
COCCCn1c(N)c(C(=O)NCCC(C)C)c2nc3ccccc3nc21	-32	-21	10*	12*	34*
N#CC1=C(N)Oc2c(c(=O)oc3ccccc23)C1c1ccc(OC(=O)N2CCOCC2)cc1 (centres undefined)	-6	-11	0	-1	-2
CCCCOCCCn1c(N)c(C(=O)OCCOC)c2nc3ccccc3nc21	x	9	-3	0	0
COCCOC(=O)C1=C(N)Oc2c(c(=O)oc3ccccc23)[C@@]12C(=O)Nc1ccccc12	x	8	-6	0	2
CCCCc1ccc2[nH]cc(CCN)c2c1	-8	-3	0	106*	69*
COc1cccc(N2CCN(Cc3cccc(Cl)c3)CC2)c1	-9	34*	-2	0	2
Cc1nn(C)c(C)c1P(=S)(c1c(C)nn(C)c1C)N(C)C	0	14	-1	-1	-1
CC(=NCC1CCCO1)c1c(O)n(Cc2ccccc2)c(=O)[nH]c1=O (centres undefined)	-6	-1	0	0	-2
CC1CC2(O)c3nonc3CCC2N1O (centres undefined)	-11	0	-1	0	-1
COc1ccc(Cn2c(N)c(C(=O)NCc3ccco3)c3nc4ccccc4nc32)cc1	21	7	7.5*	0	-4
CCCCCn1c(N)c(C(=O)NCCN2CCOCC2)c2nc3ccccc3nc21	-4	-2	2	5	13
CN(C)P1(N(C)C)=Nc2c(c(N)nn2C)C(c2ccccc2)=N1	-11	0	x	-2	-2
CN1CC=C(c2c[nH]c3ccccc23)CC1	-2	-7	-2	106*	15
CN(C)P(=O)(C(Cl)=C(N1CCCCC1)N1CCCCC1)N(C)C	43*	0	-1	0	-6
CCOC(=O)/C(CCCN(CC)CC)=N\O	-13	-6	0	0	-3
O=C(NCC(c1cccnc1)N1CCN(c2ccc(F)cc2)CC1)Oc1ccccc1 (centres undefined)	-26	0	x	0	0
CCC1(CC)C(=O)NC(=NCCc2c[nH]c3ccccc23)NC1=O	1	-3	0	2	1
